Laboratory results published in PMC3754432 (Journal of the American Chemical Society, 2013).
“And” between values parts separate entries of the source, which are not always exact repeats. Identical values can stand only once. Values belong to the compound of their own block, whether it stands above or below them.

Key:
Cytochrome P450 2B6 [1] = biological target: T1, Cytochrome P450 2B6 (Homo sapiens, UniProt P20813, K262R/Y226H); experiment: Isothermal titration calorimetry; type: binding; conditions: 25 °C
T1 sequence (P20813 with tags, fused parts or gaps Y226H/K262R limits assumed): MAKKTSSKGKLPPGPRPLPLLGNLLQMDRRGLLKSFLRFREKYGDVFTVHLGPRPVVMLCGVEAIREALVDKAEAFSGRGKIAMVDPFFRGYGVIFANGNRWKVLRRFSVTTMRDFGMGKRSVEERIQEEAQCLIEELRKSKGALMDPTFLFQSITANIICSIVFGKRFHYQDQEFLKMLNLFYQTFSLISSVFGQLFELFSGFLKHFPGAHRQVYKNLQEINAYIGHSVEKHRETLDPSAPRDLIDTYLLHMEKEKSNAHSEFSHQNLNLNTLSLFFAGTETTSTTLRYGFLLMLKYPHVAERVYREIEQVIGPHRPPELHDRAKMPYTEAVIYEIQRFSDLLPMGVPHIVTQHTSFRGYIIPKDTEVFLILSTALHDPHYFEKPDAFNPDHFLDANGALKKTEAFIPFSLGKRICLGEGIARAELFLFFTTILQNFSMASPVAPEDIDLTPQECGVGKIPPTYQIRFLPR

Cytochrome P450 2B6 [2] = biological target: T1, Cytochrome P450 2B6; experiment: Spectral binding titration; conditions: for Kd: mean (SD)
Outline: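 Human 2B6 (Y226H/K262R), co-expressed with GroEL/ES in E. coli JM109 and purified by Ni-NTA then CM-Sepharose; P450 quantified by reduced CO difference spectra. Titrated at 25 °C with stirring in 50 mM K-phosphate pH 7.4, 500 mM NaCl, 1 mM EDTA, 1 mM TCEP. Ligand was added from acetone (<1% final) and 350–700 nm spectra were recorded. High-spin fraction was derived by PCA against spin-state standards. KS came from a tight-binding fit, or a Hill fit for one ligand.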

2B6 [3] = conditions: cited from earlier work
Cytochrome P450 2A6 [4] = biological target: T2, Cytochrome P450 2A6 (Homo sapiens, UniProt P11509); experiment: Spectral binding titration; conditions: read-out: Ks (spectral dissociation constant), 25 °C, mean (SD)
T2 sequence (P11509 with tags, fused parts or gaps limits assumed): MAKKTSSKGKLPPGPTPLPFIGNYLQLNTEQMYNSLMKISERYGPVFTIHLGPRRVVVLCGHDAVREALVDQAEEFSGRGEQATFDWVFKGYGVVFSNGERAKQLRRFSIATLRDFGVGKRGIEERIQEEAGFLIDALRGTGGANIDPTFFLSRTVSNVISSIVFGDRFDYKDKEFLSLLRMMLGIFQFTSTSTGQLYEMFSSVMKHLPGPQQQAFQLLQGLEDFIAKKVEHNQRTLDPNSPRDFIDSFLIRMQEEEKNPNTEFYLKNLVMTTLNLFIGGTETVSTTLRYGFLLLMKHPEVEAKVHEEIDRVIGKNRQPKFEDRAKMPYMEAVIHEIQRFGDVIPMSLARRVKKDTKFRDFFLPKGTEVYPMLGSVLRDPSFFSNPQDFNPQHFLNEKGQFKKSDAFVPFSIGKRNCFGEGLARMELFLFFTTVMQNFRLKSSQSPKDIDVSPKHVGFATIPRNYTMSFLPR

2B6 [5] = experiment: Maximal binding affinity for 2B6 predicted from logP; parameters: species or system human; conditions: 298 K, based solely on enthalpy of desolvation, −1.364×logP
Cytochrome P450 2A6 [6] = biological target: T2, Cytochrome P450 2A6; experiment: Isothermal titration calorimetry; type: binding; conditions: 25 °C

KD (KA^−1 from ITC) (Cytochrome P450 2B6 [1]; mean (SD)): 1.82 (0.61) 10^−6 M
ΔG (Cytochrome P450 2B6 [1]; ITC, mean (SD)): −7.5 (1.4) kcal/mol
ΔS (Cytochrome P450 2B6 [1]; ITC, mean (SD)): 3.2 (2.3) cal/mol/K
ΔH (Cytochrome P450 2B6 [1]; ITC, mean (SD) of at least three experiments): −6.3 (2.2) kcal/mol
spectral shift upon binding (Cytochrome P450 2B6 [2]; 2B6, increase at 390 nm, decrease at 417 nm): Type I spectral shift
Kd (Cytochrome P450 2B6 [2]; read-out: Ks measured using the Hill equation giving the S50, spectral titration, 2B6, Hill equation, n=2): 1.6 µM
ΔFh (maximal increase in fraction of high-spin P450) (Cytochrome P450 2B6 [2]; spectral titration, 25 °C, 2B6): 42.5 ± 3.4% and 42.5 (3.4) %
Compound: CC1=CCC2C(C1)C2(C)C (single isomer, unassigned; (+)) [(+)-3-carene]

Compound: COC(=O)[C@H](c1ccccc1Cl)N1CCc2sccc2C1 [clopidogrel]
change in the fraction of high-spin P450 (2B6 [3]): 2 – 4%

Compound: Clc1ccccc1CN1CCc2sccc2C1 [ticlopidine]
change in the fraction of high-spin P450 (2B6 [3]): 2 – 4%

Compound: (+)-α-Pinene
Kd (Cytochrome P450 2A6 [4]): 34.2 µM
maximal binding affinity predicted from logP (2B6 [5]): ~ −6 kcal/mol
KD (KA^−1 from ITC) (Cytochrome P450 2A6 [6]; mean (SD)): 0.17 (0.05) 10^−6 M
Kd (Cytochrome P450 2A6 [6]; ITC): ~0.17 µM
KD (KA^−1 from ITC) (Cytochrome P450 2B6 [1]; mean (SD)): 0.22 (0.17) 10^−6 M
Kd (Cytochrome P450 2B6 [1]; ITC): ~0.22 µM
Kd (Cytochrome P450 2B6 [2]; read-out: Ks (spectral dissociation constant), spectral titration, 25 °C, 2B6): 0.38 µM
